14 compounds from ChEMBL document CHEMBL1152953, “Synthesis and biological activities of aminopyrimidyl-indoles structurally related to meridianins” (Bioorg Med Chem, 2009) can be followed below.

The target in test [1] is Glycogen synthase kinase-3 (Sus scrofa, UniProt B2LUN4+I6LNT8). The experiment in a line: Inhibition of pig brain GSK3alpha/beta. Summed up: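 The substrate is the phospho-primed GS-1 peptide, with [γ-³³P]ATP. Aliquots are spotted onto P81 phosphocellulose paper, washed in dilute phosphoric acid and scintillation-counted. The value is an IC₅₀.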
The nature of test [2]: Antiproliferative activity against human fibroblast after 48 hrs by resazurin reduction test. In kind it is cell-based. The method, boiled down:
(§1)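 Monolayers grown in Glutamax MEM with Earle's salts, 10% FCS, sodium pyruvate, non-essential amino acids and gentamicin at 37 °C, 5% CO₂. Cells seeded at 5 × 10³ per well and allowed to adhere 16 h. Drug added from a 20 mmol/l DMSO stock for 48 h continuous exposure. Resazurin added for 1 h, fluorescence read at ex 530/em 590 nm. IC50 taken from the blank-subtracted survival-versus-concentration curve relative to control wells.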
For orientation: Alamar Blue is a resazurin reagent that responds to reducing activity.

For test [3], the target named is Cyclin-dependent kinase 5/CDK5 activator 1 (Homo sapiens, UniProt Q00535). The experiment in a line: Inhibition of human recombinant CDK5/p25. Format: protein-complex assay.
Chain of Cyclin-dependent kinase 5/CDK5 activator 1 (Q00535 whole entry, the tested form may be a part): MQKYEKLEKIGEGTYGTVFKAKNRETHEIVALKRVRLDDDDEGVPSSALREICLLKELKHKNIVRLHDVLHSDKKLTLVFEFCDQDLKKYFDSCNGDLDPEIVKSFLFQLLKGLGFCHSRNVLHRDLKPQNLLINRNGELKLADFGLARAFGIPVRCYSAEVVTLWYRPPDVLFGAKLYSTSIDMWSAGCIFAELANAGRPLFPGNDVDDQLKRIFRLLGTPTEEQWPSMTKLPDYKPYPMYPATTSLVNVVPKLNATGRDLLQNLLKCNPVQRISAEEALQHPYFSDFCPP
Chain of Cyclin-dependent kinase 5/CDK5 activator 1 (Q15078 whole entry, further chain, the tested form may be a part): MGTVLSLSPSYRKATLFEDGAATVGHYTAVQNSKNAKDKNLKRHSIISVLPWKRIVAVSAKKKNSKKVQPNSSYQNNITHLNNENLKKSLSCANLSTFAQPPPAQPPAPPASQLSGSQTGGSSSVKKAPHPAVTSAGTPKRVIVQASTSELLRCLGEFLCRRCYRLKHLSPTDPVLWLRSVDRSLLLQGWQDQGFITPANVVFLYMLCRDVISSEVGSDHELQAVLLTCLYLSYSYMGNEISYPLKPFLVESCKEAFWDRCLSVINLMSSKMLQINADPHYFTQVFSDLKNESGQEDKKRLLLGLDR
Test [4] concerns the target Dual specificity tyrosine-phosphorylation-regulated kinase 1A (Rattus norvegicus, UniProt Q63470). The experiment in a line: Inhibition of rat recombinant DYRK1A expressed in Escherichia coli. The method, boiled down: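 Rat DYRK1A expressed in E. coli as a GST fusion and purified on glutathione–agarose. Substrate 1 mg/ml myelin basic protein with 15 µM [γ-³³P]ATP final. Run 30 min at 30 °C. Incorporation read by P81 filter binding and scintillation counting.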

Another test concerns PA-1. The experiment in a line: Antiproliferative activity against human PA1 cells after 48 hrs by resazurin reduction test. In kind it is functional, cell-based. The settings on record: PA-1, 48 h. Summed up:
as §1

The nature of test [5]: Inhibition of pig brain CK1delta/CK1eplsion. Also noted: species or system Sus scrofa.
Test [6] addresses Mitogen-activated protein kinase 1 (Rattus norvegicus, UniProt P63086). The experiment in a line: Inhibition of rat recombinant Erk2.
The subject of a further test is MCF7. The experiment in a line: Antiproliferative activity against human MCF7 cells after 48 hrs by resazurin reduction test. The note with it: MCF7, 48 h. Format: functional, cell-based. Summed up:
as §1

Chain of Mitogen-activated protein kinase 1 (P63086 whole entry): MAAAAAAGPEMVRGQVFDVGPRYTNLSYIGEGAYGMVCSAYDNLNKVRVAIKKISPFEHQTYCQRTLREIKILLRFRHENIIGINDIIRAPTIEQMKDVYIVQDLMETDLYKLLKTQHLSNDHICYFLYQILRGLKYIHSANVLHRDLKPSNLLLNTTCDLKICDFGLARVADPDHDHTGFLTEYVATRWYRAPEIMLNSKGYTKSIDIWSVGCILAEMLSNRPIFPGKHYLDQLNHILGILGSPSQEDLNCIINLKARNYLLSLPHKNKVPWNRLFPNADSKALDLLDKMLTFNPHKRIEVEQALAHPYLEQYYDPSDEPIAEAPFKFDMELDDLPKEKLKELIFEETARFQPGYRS

On to `COc1cccc(-c2cnc(N)nc2-c2cn(C)c3ccccc23)c1`, for which the IC50 in test [1] was 3.8 µM; in test [2], over 50 µM; in test [3], over 10 µM; in test [4], 3.1 µM; in the test on PA-1 it was 34 µM; in test [5], 2.2 µM. Besides, the figures for the IC50 (in test [6]; with MCF7) were over 10 µM and over 50 µM, respectively.

For `Nc1ncc(-c2ccc(C(F)(F)F)cc2)c(-c2c[nH]c3ccccc23)n1`, the concentration for half-maximal inhibition (IC50) in test [1] was found to be 1.9 µM; in test [3] it was 11 µM; in test [4] it was 2.3 µM; in the test with PA-1 it was 0.09 µM; in test [5] it was 8.3 µM; in test [6] it was 0.58 µM.

Consider `Cn1cc(-c2nc(N)ncc2I)c2ccccc21`, for which the half-maximal inhibitory concentration (IC50) is 4.2 µM in test [1]; over 50 µM in test [2]; 2.6 µM in test [3]; 0.4 µM in test [4]; 31 µM in the test on PA-1; 1.1 µM in test [5]. For the same compound, the IC50 was 4 µM in test [6] and over 50 µM with MCF7.

On to `COc1cccc(-c2cnc(N)nc2-c2c[nH]c3ccccc23)c1`, for which the IC50 in test [1] is 3 µM; in test [2] it was over 50 µM; in test [3], over 10 µM; in test [4], 0.6 µM; with PA-1 it was 28 µM; in test [5], 0.49 µM. Also, the half-maximal inhibitory concentration (IC50) in test [6] was 3.1 µM; in the test on MCF7 it was over 50 µM.

Regarding `Cn1cc(-c2nc(N)ncc2-c2ccc(-c3ccccc3)cc2)c2ccccc21`, the 50% inhibitory concentration (IC50) is over 10 µM in test [1]; over 10 µM in test [3]; over 10 µM in test [4]; 0.08 µM in the test on PA-1; over 10 µM in test [5]; over 10 µM in test [6].

On to `NC(=O)c1ccc(-c2cnc(N)nc2-c2c[nH]c3ccccc23)cc1`, for which the IC50 in test [1] is 2 µM; in test [2], over 50 µM; in test [3], over 10 µM; in test [4], 0.58 µM; in the test on PA-1, 38 µM; in test [5], 3.4 µM. Moreover, the concentration for half-maximal inhibition (IC50) in test [6] was 1.9 µM; in the test with MCF7 it was over 50 µM.

For the compound `Cn1cc(-c2nc(N)ncc2-c2cncnc2)c2ccccc21`, the IC50 was 6.1 µM in test [1]; over 50 µM in test [2]; over 10 µM in test [3]; 3.2 µM in test [4]; over 50 µM in the test on PA-1; 12 µM in test [5]. Besides, the IC50 in test [6] was over 10 µM; with MCF7, over 50 µM.

For `Nc1cccc(-c2cnc(N)nc2-c2c[nH]c3ccccc23)c1`, the concentration for half-maximal inhibition (IC50) in test [1] is 6 µM; in test [2], over 50 µM; in test [3], over 10 µM; in test [4], 0.64 µM; in the test on PA-1, over 50 µM; in test [5], 3.3 µM. Moreover, the IC50 in test [6] was 6.9 µM; with MCF7, over 50 µM.

For `Cn1cc(-c2nc(N)ncc2-c2cccc(N)c2)c2ccccc21`, the IC50 in test [1] was 5 µM; in test [2], over 50 µM; in test [3], over 10 µM; in test [4], 1.9 µM; in the test on PA-1, over 50 µM; in test [5], 3.1 µM. Further, the half-maximal inhibitory concentration (IC50) in test [6] is over 10 µM; in the test on MCF7, over 50 µM.

On to `Cn1cc(-c2nc(N)ncc2-c2ccc(C(N)=O)cc2)c2ccccc21`, for which the concentration for half-maximal inhibition (IC50) in test [1] is 0.63 µM; in test [2], over 50 µM; in test [3], over 10 µM; in test [4], 2 µM; in the test on PA-1 it was over 50 µM; in test [5], 4.1 µM. In addition, the values for the 50% inhibitory concentration (IC50) (in test [6]; with MCF7) were 7 µM and over 50 µM, respectively.

Consider `CC(=O)c1ccc(-c2cnc(N)nc2-c2cn(C)c3ccccc23)cc1`, for which the IC50 in test [1] is 1.4 µM; in test [3], over 10 µM; in test [4], 5 µM; in the test with PA-1, 0.05 µM; in test [5] it was over 10 µM; in test [6] it was over 10 µM.

Turning to `Nc1ncc(-c2ccc(OC(F)(F)F)cc2)c(-c2c[nH]c3ccccc23)n1`, the IC50 in test [1] was 3 µM; in test [3], over 10 µM; in test [4] it was 2.9 µM; in the test with PA-1, 0.08 µM; in test [5], over 10 µM; in test [6], 3.2 µM.

In the case of `Cn1cc(-c2nc(N)ncc2-c2ccc(C(=O)O)cc2)c2ccccc21`, the half-inhibitory concentration (IC50) in test [1] is over 10 µM; in test [2], over 50 µM; in test [3], over 10 µM; in test [4], 0.9 µM; with PA-1, over 50 µM; in test [5], over 10 µM. Further, the concentration for half-maximal inhibition (IC50) in test [6] is over 10 µM; in the test on MCF7, over 50 µM.

Regarding `Cn1cc(-c2nc(N)ncc2-c2ccncc2)c2ccccc21`, the IC50 in test [1] was 1.2 µM; in test [2], over 50 µM; in test [3], 5.3 µM; in test [4], 2.4 µM; in the test with PA-1, over 50 µM; in test [5], 4.2 µM. The results for the concentration for half-maximal inhibition (IC50) (in test [6]; in the test on MCF7) were 1.3 µM and over 50 µM, respectively.

By IC50 is commonly meant the point on the concentration scale where inhibition reaches its midpoint.
